In ChEMBL document CHEMBL1158523, “Piperidine-based heterocyclic oxalyl amides as potent p38 alpha MAP kinase inhibitors” (Bioorg Med Chem Lett, 2010):

How the values were obtained:
[1] = biological target: Mitogen-activated protein kinase 14 (Homo sapiens, UniProt Q16539); experiment: Inhibition of human p38alpha after 60 mins
Summary of the method: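 Radiometric kinase assay measuring incorporation of γ-32P-ATP into biotinylated peptide substrate by human p38α (5 nM). 60 min at 30 °C, phosphoric acid stop, streptavidin capture, scintillation counting; background-subtracted IC50 versus no-inhibitor controls.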

Blood [2] = experiment: Inhibition of LPS-induced TNFalpha production in human diluted whole blood after 2 hrs by ELISA; format: functional, tissue-based
Blood [3] = experiment: Inhibition of LPS-induced TNFalpha production in human diluted whole blood at 1 uM after 2 hrs by ELISA; format: functional
Blood [4] = experiment: Inhibition of LPS-induced TNFalpha production in human diluted whole blood at 0.3 uM after 2 hrs by ELISA; format: functional

Chain of Mitogen-activated protein kinase 14 (Q16539 whole entry): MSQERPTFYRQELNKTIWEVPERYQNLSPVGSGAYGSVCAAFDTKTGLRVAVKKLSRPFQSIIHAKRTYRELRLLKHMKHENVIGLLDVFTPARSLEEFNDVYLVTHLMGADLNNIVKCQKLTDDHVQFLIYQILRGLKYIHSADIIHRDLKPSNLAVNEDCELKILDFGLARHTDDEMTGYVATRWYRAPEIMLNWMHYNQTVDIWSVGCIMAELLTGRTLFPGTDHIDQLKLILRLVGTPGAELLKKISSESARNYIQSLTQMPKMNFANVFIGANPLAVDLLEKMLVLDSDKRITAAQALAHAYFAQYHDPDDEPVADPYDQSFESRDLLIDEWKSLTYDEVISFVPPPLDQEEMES

Compound | IC50 [1] | IC50 (Blood [2]) | inhibition at 1 µM (Blood [3]) | inhibition at 0.3 µM (Blood [4])
Cc1[nH]c2ccc(C(=O)C(=O)N(C)C)cc2c1C(=O)N1CCC(Cc2ccc(F)cc2)CC1 | 0.09 µM | – | – | –
COc1nc2[nH]cc(C(=O)C(=O)N(C)C)c2cc1C(=O)N1CCC(Cc2ccc(F)cc2)CC1 | 0.06 µM | 0.048 µM | – | –
COc1ccc(C(=O)C(=O)N(C)C)cc1C(=O)N1CCC(Cc2ccc(F)cc2)CC1 | 0.945 µM | – | 17% | –
COc1cc2occ(C(=O)C(=O)N(C)C)c2cc1C(=O)N1CCC(Cc2ccc(F)cc2)CC1 | 0.6 µM | – | 10% | –
CN(C)C(=O)C(=O)c1c[nH]c2cc(Cl)c(C(=O)N3CCC(Cc4ccc(F)cc4)CC3)cc12 | 0.018 µM | 0.1 µM | – | –
COc1cc2[nH]cc(C(=O)C(=O)N(C)C)c2cc1C(=O)N1CCC(Cc2ccc(F)cc2)CC1 | 0.01 µM | 0.03 µM | – | –
CN(C)C(=O)C(=O)c1ccc2c(c1)C=C(C(=O)N1CCC(Cc3ccc(F)cc3)CC1)C(C(F)(F)F)O2 (centres undefined) | > 10 µM | – | – | –
CN(C)C(=O)C(=O)c1nn(C)c2cc(Cl)c(C(=O)N3CCC(Cc4ccc(F)cc4)CC3)cc12 | 0.1 µM | – | – | 26%
